Compound activity (PubChem BioAssay)
T cell HTS – modulates CD8 T cell binding to vesicles; 2C CD8+ T cell-vesicle binding, flow cytometry; active compounds read low; response (vesicle binding), % at 7 µM; 330,000 tested, 0.068% active; AID 2052;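 active means response, share of CD8 T cells binding vesicles, and their 90th percentile fluorescence all below set limits, cut at about 80% in these data, passing the limit was not always enough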;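 further: values below 100% mean blocked vesicle binding to the CD8+ T cells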
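Read-out – percent CD8+ FL2 mean versus row control · System – murine 2C transgenic CD8+ T lymphocytes · Times – 1.5 h cell–vesicle binding at 37 °C, then 20 min icy labelling · Control set – naked vesicles low, QL9 vesicles with vehicle high · Detection – cytometric PE anti-B7-1 and Alexa647 anti-CD8 signals after 1% paraformaldehyde fixation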
procasp7 counter – counter-screen: procaspase-7 (human) activation; recombinant procaspase-7, Ac-DEVD-pNA absorbance 405 nm; D23A/D198A/D206A triple mutant, cannot self-cleave; scale: DMSO 0, 5 µM enzyme 100; P55210; 330,000 tested, 0.093% active; AID 463210; activation, % at 8.5 µM;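 active means percent activation above the screen-wide mean plus 3 SD, cut at about 25% in these data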
Target sequence (P55210 whole entry D23A/D198A/D206A): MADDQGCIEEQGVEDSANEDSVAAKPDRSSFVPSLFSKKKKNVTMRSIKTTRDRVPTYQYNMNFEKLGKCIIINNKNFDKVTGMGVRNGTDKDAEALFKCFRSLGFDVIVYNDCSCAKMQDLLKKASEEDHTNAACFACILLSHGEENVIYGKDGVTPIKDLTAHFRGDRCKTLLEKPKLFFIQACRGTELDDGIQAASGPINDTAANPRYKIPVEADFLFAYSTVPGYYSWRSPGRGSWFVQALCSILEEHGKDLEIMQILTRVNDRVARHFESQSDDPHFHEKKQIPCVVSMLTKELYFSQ
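Replicates: singlicate. Assay system: Procaspase-7 triple mutant (PC-7 D3A). Signal: 405 nm absorbance of p-nitroaniline. Times: 1 h preincubation, 2 h reaction. Buffer or medium: Zinc-free HEPES pH 7.4 with 300 mM NaCl, 0.01% Triton X-100. Also added: DEVD-pNA substrate. Benchmarks: DMSO wells as 0%, DMSO with 5 µM added PC-7 as 100%.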
aDG glyco act – increases alpha dystroglycan glycosylation; Pro5-aDG cells, alpha-DG glycosylation AlphaScreen (IIH6); 0% Pro5, 100% B10-LARGE cell signal; activation, % at 10 µM; 360,000 tested, 0.22% active;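 active means activation of at least 8% versus controls, or a plate z-score of at least 8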;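 further: Pro5 are CHO cells carrying HIG-tagged alpha-DG that lacks glycosylation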
procasp3 activ – activators of human procaspase-3; P42574; recombinant procaspase-3 D3A, Ac-DEVD-pNA absorbance 405 nm; activation, % at 8.5 µM; 330,000 tested, 0.11% active; AID 463141;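 active means activation above the mean of all tested compounds plus 3 SD, cut at about 21% in these data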;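 further: 0% = DMSO alone and 100% = DMSO wells spiked with extra 5 µM PC-3 D3A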
Target sequence (P42574 whole entry D9A/D28A/D175A): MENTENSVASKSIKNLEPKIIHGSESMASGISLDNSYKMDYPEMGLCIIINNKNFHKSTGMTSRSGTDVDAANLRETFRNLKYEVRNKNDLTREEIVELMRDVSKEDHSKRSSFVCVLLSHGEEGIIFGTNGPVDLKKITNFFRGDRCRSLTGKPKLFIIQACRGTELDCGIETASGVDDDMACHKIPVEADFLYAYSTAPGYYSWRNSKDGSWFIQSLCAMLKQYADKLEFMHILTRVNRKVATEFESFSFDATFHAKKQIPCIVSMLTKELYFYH
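Assay system – Procaspase-3 D3A mutant, all three cleavage aspartates alanine · Controls – DMSO-only low control, 5 µM PC-3 D3A high control · Schedule – 1 h compound preincubation, 2 h substrate hydrolysis at 25 °C · Signal – 405 nm absorbance of p-nitroaniline, reads at 0 and 120 min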
GRK2 aptamer HTS – blocks RNA aptamer binding to human GRK2 | inhibition of aptamer binding, % at 10 µM | AID 488847 | bead flow cytometry, FAM-aptamer displacement from GRK2 | 330,000 tested, 0.59% active;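 active means inhibition of aptamer binding above 40%, roughly 3 SD of noise, on plates passing a quality check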;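 further: median bead fluorescence of bound FAM aptamer so fluorescent compounds give negative values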
CaV13 FRET inh – Primary screen for inhibitors of IQ motif and Ca2+-dependent inactivation inhibitor domain binding in CACNA1D, Förster resonance energy transfer in living cells, …. HEK cells, CFP/YFP FRET ICDI-IQ, plate reader, 10 min; percent FRET-ratio fall versus neutral wells. inhibition, % at 12.3 µM. 340,000 tested, 0.098% active. AID 743397;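 active means mean replicate inhibition of at least 30% and at least 1% of replicates passing that level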;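 further: 0% = median of the neutral control wells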
GRK2 CP1 – confirmation of human GRK2 inhibitors displacing RNA aptamer; bead-bound GRK2, FAM-aptamer displacement, flow cytometry; shares compounds with GRK2 aptamer HTS; aptamer displacement, % at 10 µM; 2,000 tested, 4% active;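 active means aptamer displacement above 40%, near three times the noise of non-fluorescent compounds, on plates passing quality checks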;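 further: negative values mostly reflect intrinsic compound fluorescence rather than true enhancement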
FAM quench CP1 – counter-screen for GRK2 aptamer inhibitors: fluorescent aptamer quenchers; shares compounds with GRK2 aptamer HTS; 2,000 tested, under 10 active; Carboxyfluorescein RNA aptamer on beads, flow cytometry quenching; active compounds read low; fluorescence response (% of DMSO), % at 10 µM;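 active means compounds that quench the bead-bound fluorescent RNA probe, cutting fluorescence to under half of the solvent control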;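 further: counterscreen run without GRK2 so only probe quenching by compound is measured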
GRK2 CP2 – confirmation of human GRK2 inhibitors binding RNA aptamer site; shares compounds with GRK2 aptamer HTS; bead-bound GRK2, FAM-aptamer displacement, flow cytometry; inhibition of aptamer binding, % at 10 µM; 360 tested, under 10 active;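 active means inhibition of aptamer binding above 40%, about triple the noise seen with nonglowing compounds, on plates passing quality control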;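 further: negative values mostly come from compounds that fluoresce themselves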
FAM quench CP2 – quenches fluorescent RNA aptamer, GRK2 hit artifact | shares compounds with GRK2 aptamer HTS | carboxyfluorescein RNA aptamer beads, flow cytometry quenching; active compounds read low | fluorescence response vs DMSO, % at 10 µM | 360 tested, under 10 active | AID 588494;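 active means response vs DMSO under 50%, meaning signal dropped by over half, treated as fluorescence quencher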;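 further: labelled aptamer on streptavidin beads without GRK2 as a quench counter-screen; 100% = bead fluorescence of DMSO wells and lower means quenching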
Numbers without * were called inactive; i = inactive; . = not tested or not shown; + = active, no number. Rows were chosen to be rich in hits. Some 1.1% of all compounds tested hit in one or more screens of this group.

SMILES | T cell HTS | procasp7 counter | aDG glyco act | procasp3 activ | GRK2 aptamer HTS | CaV13 FRET inh | GRK2 CP1 | FAM quench CP1 | others
C[C@H]1CN([C@@H](C)CO)S(=O)(=O)c2ccc(C#Cc3ccccn3)cc2O[C@@H]1CN(C)C(=O)C1CC1 | . | . | 0 | . | . | -7 | . | .
COc1ccc(N(CC(=O)NC2CCCC2)S(=O)(=O)c2c(C)[nH]c(=O)[nH]c2=O)cc1 | 637 | -10 | 0 | 3 | 23 | -5 | 4 | 97
O=[N+]([O-])c1ccc(NN=C(C2CC2)C2CC2)c([N+](=O)[O-])c1 | . | . | 0 | . | . | -9 | . | .
O=C(Nc1cc(Cl)ccc1-n1cncn1)c1ccco1 | 314 | -2 | 0 | 6 | 0 | -9 | . | .
CC(=O)Nc1ccc(S(=O)(=O)NCCc2ccc3c(c2)OCCO3)cc1 | . | . | 0 | . | . | -11 | . | .
O=C(NCc1cccs1)c1cc(-c2ccc(O)cc2)on1 | 184 | 8 | 0 | 5 | 79* | -3 | -3 | 98
Cc1ccccc1NC(=O)CSc1nnc(-c2ccco2)c(-c2ccco2)n1 | i | -30 | 0 | -20 | 10 | . | . | .
Cc1ccccc1SCC(=O)NCC(c1ccc(F)cc1)N1CCOCC1 (stereo not drawn) | 357 | 3 | 0 | -1 | 45* | -5 | . | . | GRK2 CP2=-14;FAM quench CP2=90
CC1Sc2ccc(S(=O)(=O)CCC(=O)Nc3ccccc3Cl)cc2NC1=O (stereo not drawn) | 312 | -4 | 0 | 1 | 6 | -14 | . | .
O=C(Oc1cccc2c(O)cccc12)c1ccccc1 | 405 | -5 | 0 | -12 | 42* | -5 | 4 | 102
CCC(C)NC(=O)CSc1ccc(Cl)cc1 (stereo not drawn) | 452 | 0 | 0 | 1 | 3 | -5 | . | .
Cc1ccccc1NC(=O)c1c(Cl)nc(C)c(Cl)c1C | 273 | 3 | 0 | -4 | 2 | -3 | . | .
COC(=O)[C@@]12C[C@@H](CC(=O)NCCc3ccccc3OC)C(=O)N(Cc3ccccc3)C1=CCC(C)(C)C2 | . | . | 0 | . | . | -11 | . | .
COC(=O)[C@]12C[C@H](CC(=O)N3CCN(C(=O)C4CC4)CC3)C(=O)N(Cc3ccccc3)C1=C[C@H](C(C)C)O[C@@H]2C1CC1 | . | . | . | . | . | -6 | . | .
CC1=C(C(=O)OCC2CCCCC2)C(c2cccc(O)c2)NC(=O)N1 (stereo not drawn) | 221 | 6 | 0 | 5 | 0 | . | . | .
COc1ccc(NC(=S)c2ccncc2)cc1 | 266 | -5 | 0 | 0 | 0 | -4 | . | .
COc1cc(C2N(c3ccccn3)C(=O)C3CCCN32)cc(OC)c1OC (stereo not drawn) | i | 4 | 0 | 0 | 59* | -3 | -2 | 99
COc1ccc2nc(Nc3ccc4c(c3)OCO4)sc2c1 | 206 | -5 | 0 | 2 | 3 | . | . | .
O=C(O)CC/C(=C\c1ccc(N2CCCC2)c([N+](=O)[O-])c1)c1nc2ccccc2s1 | 562 | 8 | 0 | -3 | 71* | -17 | -5 | 100
COc1ccc(CN(C)C(C)C(=O)Nc2ccc(S(=O)(=O)N3CCCCC3)cc2)cc1F (stereo not drawn) | 224 | 2 | 0 | 4 | 72* | -2 | -1 | 99
COCCn1nnnc1C(c1cccc(OC)c1OC)N1CCN(C(=O)c2ccco2)CC1 (stereo not drawn) | 257 | 11 | 0 | 4 | 100* | -3 | 1 | 102
COc1ccc(CCN2CCCn3c2nc2c3c(=O)n(CC(C)C)c(=O)n2C)cc1OC | 155 | . | 0 | . | 54* | -6 | 0 | 105
NS(=O)(=O)c1ccc(NC(=O)CSc2ccccc2)cc1 | 320 | -7 | 0 | -3 | 0 | -5 | . | .
COC(=O)[C@]12C[C@H](CC(=O)NCc3cccc4ccccc34)C(=O)N(CCC3=CCCCC3)C1=C[C@H](COCc1ccccc1)O[C@@H]2C | . | . | . | . | . | -10 | . | .
Cn1c(Oc2ccccc2)c(C=O)c2ccccc21 | 325 | 5 | 0 | -4 | 53* | . | -7 | 97
SMILES | T cell HTS | procasp7 counter | aDG glyco act | procasp3 activ | GRK2 aptamer HTS | CaV13 FRET inh | GRK2 CP1 | FAM quench CP1 | others
CN(C(=O)[C@H]1O[C@@H](n2cnc3c(=O)[nH]c(N)nc32)[C@H](O)[C@@H]1O)C1CCCCC1 | . | . | . | . | . | -3 | . | .
CC(Oc1ccc([N+](=O)[O-])cc1Cl)C(=O)Nc1ccc(C(N)=O)cc1 (stereo not drawn) | 181 | -11 | 0 | -1 | 95* | -4 | 3 | 102
COC(=O)c1ccc(CS(=O)(=O)c2ccccc2C)o1 | 241 | 2 | 0 | 2 | 4 | -8 | . | . | GRK2 CP2=-2;FAM quench CP2=101
CCCCn1c(NC(C)=O)c(C#N)c2nc3ccccc3nc21 | 347 | -1 | 0 | 0 | 1 | -3 | . | .
O=C(O)[C@H](Cc1ccccc1)NC(=O)N1CCN(c2ccc(F)cc2)CC1 | 417 | -1 | 0 | 2 | 93* | -2 | 1 | 102
COCCCNC(=O)C[C@H]1C[C@@]2(C(=O)OC)C(=C[C@H](C(C)(C)C)O[C@@H]2C)N(CCC2=CCCCC2)C1=O | . | . | . | . | . | -7 | . | .
Cc1ccc(/C=C/C(=O)OCC(=O)c2ccc3c(c2)NC(=O)CO3)o1 | 502 | -15 | 0 | -9 | 0 | -9 | . | .
CC(=O)c1cccc(Nc2ccc(-c3ccccc3F)nn2)c1 | 238 | 1 | 0 | 2 | 1 | -1 | 0 | 102
Cc1ccc(C(=O)Nc2cccc(C(=O)NCc3ccccc3)c2)o1 | . | 7 | 0 | 4 | 0 | -7 | -21 | 98
CC(=O)c1cc2c(cc1NC(=O)C1CC=CCC1C(=O)O)OCO2 (stereo not drawn) | 597 | 1 | 0 | 7 | 4 | -4 | . | .
Cn1c(SCc2cccc(F)c2)nnc1-c1ccccn1 | 148 | 3 | 0 | 6 | 58* | -5 | -2 | 100
COc1ccc(S(=O)(=O)N2CCN(Cc3ccc(Cl)cc3)CC2)cc1 | 300 | 7 | 0 | 6 | 65* | . | 0 | 102
Cc1ccc(CNC(=O)c2cccc(OCc3c(C)noc3C)c2)cc1 | 403 | 5 | 0 | 2 | 1 | -6 | -3 | 95
Cn1c(SCc2ccccc2Cl)nc2c1c(=O)[nH]c(=O)n2C | 303 | 8 | 0 | -2 | 71* | -11 | -2 | 95
